Measured values reported in ChEMBL document CHEMBL3763115, “Silibinin derivatives as anti-prostate cancer agents: Synthesis and cell-based evaluations” (Eur J Med Chem, 2016).

Columns and labels:
[1] = system: LNCaP; assay: Potency index, ratio of silibinin IC50 to compound IC50 for antiproliferative activity against human LNCAP cells; type: functional
Outline: (§1)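 Ratio of silibinin IC50 to derivative IC50. Both come from the 3-day WST-1 assay run in parallel (5 doses, absorbance at 430 nm, IC50 from linear fit, at least triplicates).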

[2] = Antiproliferative activity against human DU145 cells assessed as reduction in cell viability after 3 days by WST-1 cell proliferation assay; type: functional, cell-based; settings: DU-145, 72 h
Outline: (§2)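 Cells from ATCC; PC-3 and LNCaP grown in RPMI-1640, DU145 in EMEM, each with 10% FBS and 1% penicillin/streptomycin, 37 °C, 5% CO2. 3,200 cells per well, treated at 5 concentrations for 3 days with 0.25% DMSO as vehicle control. WST-1 reagent added, 3 h at 37 °C, absorbance read at 430 nm. IC50 from linear fit of at least five doses, mean of at least triplicates.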

[3] = Potency index, ratio of silibinin IC50 to compound IC50 for antiproliferative activity against human PC3 cells; type: functional, PC-3; outline: as §1
[4] = Antiproliferative activity against human PC3 cells assessed as reduction in cell viability after 3 days by WST-1 cell proliferation assay; type: functional, cell-based; settings: PC-3, 72 h; outline: as §2
[5] = Potency index, ratio of silibinin IC50 to compound IC50 for antiproliferative activity against human DU145 cells; type: functional, DU-145; outline: as §1
[6] = system: LNCaP; assay: Antiproliferative activity against human LNCAP cells assessed as reduction in cell viability after 3 days by WST-1 cell proliferation assay; type: functional, cell-based; settings: 72 h; outline: as §2

| Structure (SMILES) | Ratio IC50 [1] | IC50 [2] [µM] | Ratio IC50 [3] | IC50 [4] [µM] | Ratio IC50 [5] | IC50 [6] [µM] |
| --- | --- | --- | --- | --- | --- | --- |
| COc1cc(C2Oc3cc(-c4oc5cc(OCc6ccccc6)cc(O)c5c(=O)c4O)ccc3OC2CO)ccc1O (stereo unspecified) | 12 | 8.97 | 9 | 7.98 | 10 | 3.71 |
| CCCCOc1cc(O)c2c(=O)c(O)c(-c3ccc4c(c3)OC(c3ccc(O)c(OC)c3)C(CO)O4)oc2c1 (stereo unspecified) | 13 | 5.81 | 16 | 4.55 | 16 | 3.19 |
| CCCCOc1cc(O)c2c(c1)O[C@H](c1ccc3c(c1)OC(c1ccc(O)c(OC)c1)C(CO)O3)[C@@H](O)C2=O (stereo partly specified) | 17 | 12 | 14 | 5.38 | 8 | 2.51 |
| COc1cc(O)c2c(=O)c(O)c(-c3ccc4c(c3)OC(c3ccc(O)c(OC)c3)C(CO)O4)oc2c1 (stereo unspecified) | 16 | 7.92 | 30 | 2.39 | 12 | 2.76 |
| CCCCCCCOc1cc(O)c2c(=O)c(O)c(-c3ccc4c(c3)OC(c3ccc(O)c(OC)c3)C(CO)O4)oc2c1 (stereo unspecified) | 9 | 7.49 | 10 | 7.09 | 12 | 4.81 |
| COc1cc(C2Oc3cc([C@H]4Oc5cc(O)cc(O)c5C(=O)[C@@H]4O)ccc3OC2CO)ccc1O (stereo partly specified) [SILIBININ] |  | 93.3 |  | 72.7 |  | 43 |
| COc1cc(O)c2c(=O)c(OC)c(-c3ccc4c(c3)OC(c3ccc(O)c(OC)c3)C(CO)O4)oc2c1 (stereo unspecified) | 6 | 22.2 | 5 | 15.3 | 4 | 6.88 |
| CCCOc1cc(O)c2c(=O)c(O)c(-c3ccc4c(c3)OC(c3ccc(O)c(OC)c3)C(CO)O4)oc2c1 (stereo unspecified) | 10 | 5.36 | 15 | 4.69 | 17 | 4.41 |
| CCCCCCCOc1cc(O)c2c(c1)O[C@H](c1ccc3c(c1)OC(c1ccc(O)c(OC)c1)C(CO)O3)[C@@H](O)C2=O (stereo partly specified) | 9 | 17.4 | 7 | 10.9 | 5 | 4.57 |
| CCCCCOc1cc(O)c2c(c1)O[C@H](c1ccc3c(c1)OC(c1ccc(O)c(OC)c1)C(CO)O3)[C@@H](O)C2=O (stereo partly specified) | 24 | 8.93 | 12 | 6.17 | 10 | 1.78 |
| CCCCCCOc1cc(O)c2c(=O)c(OCCCCCC)c(-c3ccc4c(c3)OC(c3ccc(O)c(OC)c3)C(CO)O4)oc2c1 (stereo unspecified) | <1 | > 100 | <1 | > 100 | <1 | > 100 |
| CCCCOc1cc(O)c2c(=O)c(OCCCC)c(-c3ccc4c(c3)OC(c3ccc(O)c(OC)c3)C(CO)O4)oc2c1 (stereo unspecified) | 1 | 36.5 | 2 | 45.8 | 3 | 46.6 |
| CCCCCCOc1cc(O)c2c(c1)O[C@H](c1ccc3c(c1)OC(c1ccc(O)c(OC)c1)C(CO)O3)[C@@H](O)C2=O (stereo partly specified) | 26 | 11.3 | 12 | 5.97 | 8 | 1.65 |
| COc1cc(O)c2c(c1)O[C@H](c1ccc3c(c1)OC(c1ccc(O)c(OC)c1)C(CO)O3)[C@@H](O)C2=O (stereo partly specified) | 98 | 25.1 | 6 | 12.4 | 4 | 0.44 |
| COc1cc(C2Oc3cc([C@H]4Oc5cc(OCc6ccccc6)cc(O)c5C(=O)[C@@H]4O)ccc3OC2CO)ccc1O (stereo partly specified) | 21 | 8.77 | 14 | 5.29 | 11 | 2.04 |
| CCOc1cc(O)c2c(=O)c(OCC)c(-c3ccc4c(c3)OC(c3ccc(O)c(OC)c3)C(CO)O4)oc2c1 (stereo unspecified) | 8 | 10.4 | 9 | 8.5 | 9 | 5.57 |
| CCCCCCOc1cc(O)c2c(=O)c(O)c(-c3ccc4c(c3)OC(c3ccc(O)c(OC)c3)C(CO)O4)oc2c1 (stereo unspecified) | 11 | 8.84 | 10 | 6.94 | 11 | 4.01 |
| CCCOc1cc(O)c2c(=O)c(OCCC)c(-c3ccc4c(c3)OC(c3ccc(O)c(OC)c3)C(CO)O4)oc2c1 (stereo unspecified) | 4 | 20.6 | 5 | 17.4 | 5 | 11 |
| CCOc1cc(O)c2c(c1)O[C@H](c1ccc3c(c1)OC(c1ccc(O)c(OC)c1)C(CO)O3)[C@@H](O)C2=O (stereo partly specified) | 123 | 27.7 | 5 | 16.1 | 3 | 0.35 |
| CCCCCOc1cc(O)c2c(=O)c(O)c(-c3ccc4c(c3)OC(c3ccc(O)c(OC)c3)C(CO)O4)oc2c1 (stereo unspecified) | 9 | 6.92 | 12 | 6.05 | 14 | 4.62 |
| COc1cc(C2Oc3cc(-c4oc5cc(OCc6ccccc6)cc(O)c5c(=O)c4OCc4ccccc4)ccc3OC2CO)ccc1O (stereo unspecified) | <1 | > 100 | <1 | > 100 | <1 | > 100 |
| CCCCCCCOc1cc(O)c2c(=O)c(OCCCCCCC)c(-c3ccc4c(c3)OC(c3ccc(O)c(OC)c3)C(CO)O4)oc2c1 (stereo unspecified) | <1 | > 100 | <1 | > 100 | <1 | > 100 |
| CCCOc1cc(O)c2c(c1)O[C@H](c1ccc3c(c1)OC(c1ccc(O)c(OC)c1)C(CO)O3)[C@@H](O)C2=O (stereo partly specified) | 9 | 30.3 | 4 | 18.5 | 3 | 4.66 |
| CCCCCOc1cc(O)c2c(=O)c(OCCCCC)c(-c3ccc4c(c3)OC(c3ccc(O)c(OC)c3)C(CO)O4)oc2c1 (stereo unspecified) | 1 | 28.7 | 1 | 52.1 | 3 | 28.7 |
